For one assay, the species on record is Cavia porcellus. Nature of the assay: Binding affinity ratio of kappa opioid receptor (guinea pig brain membranes) with respect to delta opioid receptor( rat brain membranes). It counts as cell membranes. To be noted: Membrane. In short, it runs like this:
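Ratio of IC50 from [³H]U69,593 binding to μ/δ-depleted guinea pig brain membranes over IC50 from [³H]DADLE binding to rat brain membranes (μ sites blocked with 100 nM DAMGO). Both assays run at 25 °C in Tris-HCl pH 7.4, nine concentrations, run twice.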

The target in assay [1] is Kappa-type opioid receptor (Cavia porcellus, UniProt P41144). Nature of the assay: Binding affinity for Opioid receptor kappa 1 by the inhibition of binding of [3H]U-69593 in guinea pig brain membranes. Format: cell membranes. In outline:
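Guinea pig brain membranes, first depleted of μ and δ sites by pretreatment with irreversible ligands BIT and FIT. Nonspecific binding from 1 μM U69,593. Nine concentrations, run twice. IC50 reported.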

The target of assay [2] is Delta-type opioid receptor (Homo sapiens, UniProt P41143). Put plainly: Binding affinity for Opioid receptor delta 1 by the inhibition of binding of [3H]-p-DPDPE human cloned receptors. In short, it runs like this: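 Crude membranes from CHO cells stably expressing human δ receptor, with 0.75 nM [³H]-p-Cl-DPDPE. Samples incubated 3 h at 25 °C; nonspecific binding from 10 μM naltrexone; 10 inhibitor concentrations, with totals in duplicate. Filtered on PEI-treated glass-fiber filters, washed with cold saline, scintillation counted. IC50 by nonlinear regression.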

Assay [3] concerns the target T1, Delta-type opioid receptor (Rattus norvegicus, UniProt P33533). Nature of the assay: Binding affinity for Opioid receptor delta 1 by the inhibition of binding of [3H]DADAL in rat brain membranes. Format: cell membranes. In short, it runs like this: (§1)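 Rat brain membranes labelled with [³H]DADLE at 1.7-2.5 nM. Incubation 3-4 h at 25 °C in Tris-HCl pH 7.4 with 100 mM choline chloride, 3 mM MnCl₂, protease inhibitor cocktail and 100 nM DAMGO to block μ sites. Nonspecific binding defined with 20 μM levallorphan. Nine test concentrations, run twice. IC50 reported.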

In assay [4] the target is Opioid receptors; mu & delta (Homo sapiens) (UniProt P41143+P35372). Nature of the assay: Relative binding affinity to mu and delta opioid receptors. Format: protein assay.
Assay [5] deals with Mu-type opioid receptor (Rattus norvegicus, UniProt P33535). Put plainly: Binding affinity for Opioid receptor mu 1 by the inhibition of binding of [3H]DAMGO in rat brain membranes. It counts as cell membranes. In outline:
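Rat brain membranes with [³H]DAMGO at 1-3 nM, incubated 4 h at 25 °C in 50 mM Tris-HCl pH 7.4 plus protease inhibitor cocktail. Nonspecific binding measured with 20 μM levallorphan. Radioligand displaced by nine drug concentrations, in two runs. Drugs diluted in 10 mM Tris-HCl pH 7.4 containing 1 mg/mL BSA. IC50 reported.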

Assay [6] deals with Mu-type opioid receptor (Homo sapiens, UniProt P35372). Nature of the assay: Binding affinity for micro receptors by the inhibition of binding of [3H]DAMGO to Opioid receptor mu 1 in human cloned receptors. In short, it runs like this: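 Crude membranes from B82 mouse fibroblasts stably expressing human μ receptor, with 1.0 nM [³H]DAMGO. Samples incubated 3 h at 25 °C; nonspecific binding from 10 μM naltrexone; 10 inhibitor concentrations, with totals in duplicate. Filtered on PEI-treated glass-fiber filters, washed with cold saline, scintillation counted. IC50 by nonlinear regression.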

The target of assay [7] is Opioid receptors; mu & delta (Rattus norvegicus) (UniProt P33533+P33535). Nature of the assay: Binding affinity ratio on mu opioid receptor( rat brain membranes) with respect to delta opioid receptor (rat brain membranes). In short, it runs like this:
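Ratio of IC50 from [³H]DAMGO binding to rat brain membranes over IC50 from [³H]DADLE binding to rat brain membranes (μ sites blocked with 100 nM DAMGO). Both assays run at 25 °C in Tris-HCl pH 7.4, nine concentrations, run twice.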

In assay [8] the target is T1, Delta-type opioid receptor. Put plainly: Binding affinity for Opioid receptor delta 1 as inhibition of [3H]DADAL binding to rat brain membranes. It counts as cell membranes, Membrane. In short, it runs like this: as §1

Structures are written as SMILES.

One may read the IC50 as the concentration needed to halve the response being measured. A higher IC50 goes with weaker potency.

T1 sequence (P33533 whole entry): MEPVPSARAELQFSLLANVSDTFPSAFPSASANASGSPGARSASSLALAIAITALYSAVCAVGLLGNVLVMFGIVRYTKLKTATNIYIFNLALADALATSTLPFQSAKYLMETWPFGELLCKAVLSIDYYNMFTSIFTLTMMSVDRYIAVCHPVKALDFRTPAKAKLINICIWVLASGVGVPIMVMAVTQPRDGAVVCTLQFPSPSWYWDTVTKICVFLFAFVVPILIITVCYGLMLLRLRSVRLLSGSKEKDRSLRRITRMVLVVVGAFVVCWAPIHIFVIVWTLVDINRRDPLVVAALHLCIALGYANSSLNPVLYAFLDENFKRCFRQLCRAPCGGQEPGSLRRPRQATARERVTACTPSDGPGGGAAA
Chain of Opioid receptors; mu & delta (Rattus norvegicus) (P33533 whole entry, looked up): as the sequence (P33533 whole entry) above
Chain of Opioid receptors; mu & delta (Rattus norvegicus) (P33535 whole entry, looked up): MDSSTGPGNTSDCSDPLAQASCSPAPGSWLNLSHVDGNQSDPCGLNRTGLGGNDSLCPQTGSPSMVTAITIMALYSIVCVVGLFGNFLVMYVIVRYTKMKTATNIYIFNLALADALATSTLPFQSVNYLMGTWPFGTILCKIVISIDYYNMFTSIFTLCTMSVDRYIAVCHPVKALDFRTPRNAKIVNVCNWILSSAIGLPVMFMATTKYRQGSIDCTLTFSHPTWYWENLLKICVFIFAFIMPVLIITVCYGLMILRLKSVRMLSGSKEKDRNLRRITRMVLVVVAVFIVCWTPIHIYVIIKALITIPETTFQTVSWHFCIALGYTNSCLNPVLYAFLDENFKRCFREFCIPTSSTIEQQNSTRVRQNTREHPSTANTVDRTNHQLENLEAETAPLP
Chain of Kappa-type opioid receptor (P41144 whole entry): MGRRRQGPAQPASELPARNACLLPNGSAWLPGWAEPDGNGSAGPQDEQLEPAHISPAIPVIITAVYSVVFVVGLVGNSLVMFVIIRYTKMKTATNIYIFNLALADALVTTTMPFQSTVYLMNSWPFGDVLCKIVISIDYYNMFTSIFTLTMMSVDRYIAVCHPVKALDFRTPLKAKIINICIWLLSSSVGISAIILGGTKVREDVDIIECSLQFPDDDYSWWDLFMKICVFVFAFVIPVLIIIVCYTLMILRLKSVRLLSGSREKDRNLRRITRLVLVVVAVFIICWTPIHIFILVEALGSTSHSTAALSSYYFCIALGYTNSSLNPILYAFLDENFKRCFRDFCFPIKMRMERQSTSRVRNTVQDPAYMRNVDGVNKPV
Chain of Mu-type opioid receptor (Rattus norvegicus, UniProt P33535) (P33535 whole entry): as the sequence (P33535 whole entry, looked up) above
Chain of Opioid receptors; mu & delta (Homo sapiens) (P35372 whole entry, looked up): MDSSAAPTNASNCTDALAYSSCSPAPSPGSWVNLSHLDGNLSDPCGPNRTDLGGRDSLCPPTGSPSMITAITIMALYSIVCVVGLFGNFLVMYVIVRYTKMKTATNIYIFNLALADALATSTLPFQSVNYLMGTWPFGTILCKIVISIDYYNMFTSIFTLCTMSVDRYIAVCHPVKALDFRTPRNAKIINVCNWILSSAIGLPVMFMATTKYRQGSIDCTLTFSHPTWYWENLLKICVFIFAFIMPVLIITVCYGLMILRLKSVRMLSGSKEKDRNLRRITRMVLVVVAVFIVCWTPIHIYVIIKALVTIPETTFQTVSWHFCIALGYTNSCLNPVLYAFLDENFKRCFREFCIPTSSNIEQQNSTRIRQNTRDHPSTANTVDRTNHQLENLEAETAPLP
Chain of Opioid receptors; mu & delta (Homo sapiens) (P41143 whole entry, looked up): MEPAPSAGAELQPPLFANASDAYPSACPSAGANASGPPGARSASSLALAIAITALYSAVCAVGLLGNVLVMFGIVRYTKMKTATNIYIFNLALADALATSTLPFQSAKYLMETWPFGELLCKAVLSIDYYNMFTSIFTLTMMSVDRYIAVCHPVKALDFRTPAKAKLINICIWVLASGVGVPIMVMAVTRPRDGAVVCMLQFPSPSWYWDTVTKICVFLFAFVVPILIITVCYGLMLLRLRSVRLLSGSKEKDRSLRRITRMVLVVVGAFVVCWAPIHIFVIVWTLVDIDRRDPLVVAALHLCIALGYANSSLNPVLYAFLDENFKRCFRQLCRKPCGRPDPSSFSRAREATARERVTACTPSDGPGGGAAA
Chain of Mu-type opioid receptor (Homo sapiens, UniProt P35372) (P35372 whole entry): as the sequence (P35372 whole entry, looked up) above
Chain of Delta-type opioid receptor (Homo sapiens, UniProt P41143) (P41143 whole entry): as the sequence (P41143 whole entry, looked up) above

As for `C=CCN1C[C@H](C)N([C@H](c2ccc(C(=O)N(C(C)C)C(C)C)cc2)c2cccc(OC)c2)C[C@H]1C`, the Ratio (in the assay filed under Cavia porcellus; in assay [7]) was more than 352 each time. Further, the IC50 in assay [1] was more than 2500 nM; in assay [2] it was 5 nM; in assay [3], 7.1 nM; at Mu-type opioid receptor [5], more than 2500 nM; on Mu-type opioid receptor [6], 6840 nM. In [4], the Mu/delta ratio came out at 1370.
As for `C=CCN1C[C@H](C)N([C@H](c2ccc(C(=O)NCC)cc2)c2cccc(OC)c2)C[C@H]1C`, the IC50 in assay [8] was found to be 150 nM; in [1], 345 nM; on Mu-type opioid receptor [5], 242 nM. For the same molecule, the Ratio was determined as 2.3 in the assay listed under Cavia porcellus and 1.6 in assay [7].

Values taken from ChEMBL document CHEMBL1130143, “Probes for narcotic receptor-mediated phenomena. 25. Synthesis and evaluation of N-alkyl-substituted (alpha-piperazinylbenzyl)benzamides as novel, highly selective delta opioid receptor agonists” (J Med Chem, 1997).
